ChEMBL document CHEMBL1641587, “Indole-3-piperazinyl derivatives: novel chemical class of 5-HT(6) receptor antagonists” (Bioorg Med Chem Lett, 2011)
One block for each compound: values may come before it. The source made the active and inactive calls. No cut-off for these calls is given here.

What was measured:
[1] = biological target: T1, 5-hydroxytryptamine receptor 6 (Homo sapiens, UniProt P50406); assay: Displacement of [3H]LSD from human cloned 5HT6 receptor expressed in human HeLa cells by glass fiber filtration assay; type: cell-based
T1 sequence (P50406 whole entry): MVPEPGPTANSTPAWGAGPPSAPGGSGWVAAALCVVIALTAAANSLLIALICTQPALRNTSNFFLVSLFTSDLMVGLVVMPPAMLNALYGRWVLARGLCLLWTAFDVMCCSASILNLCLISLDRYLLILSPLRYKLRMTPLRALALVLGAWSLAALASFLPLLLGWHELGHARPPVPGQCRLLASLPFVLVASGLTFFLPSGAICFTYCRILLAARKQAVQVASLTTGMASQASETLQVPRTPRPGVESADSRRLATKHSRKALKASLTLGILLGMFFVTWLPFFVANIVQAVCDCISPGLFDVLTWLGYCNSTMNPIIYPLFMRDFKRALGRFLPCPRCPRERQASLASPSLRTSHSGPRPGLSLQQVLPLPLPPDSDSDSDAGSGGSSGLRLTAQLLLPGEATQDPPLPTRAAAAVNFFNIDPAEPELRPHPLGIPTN
In short: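 Radioligand binding to human cloned 5-HT6 receptors stably expressed in HeLa cells. Ki values were determined.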

[2] = Metabolic stability in human liver microsomes at 2.5 uM after 0.5 hrs; type: ADME, Microsome
In short: (§1)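 Wistar rat or human liver microsomes were incubated with 2.5 µM compound for 0.5 h, and % metabolized was measured.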

[3] = Selectivity ratio of IC50 for NET to IC50 for human recombinant 5HT6 receptor
[4] = biological target: Cytochrome P450 3A4 (Homo sapiens, UniProt P08684); assay: Inhibition of human CYP3A4; type: ADME
Cytochrome P450 3A4, sequence (P08684 whole entry, canonical isoform): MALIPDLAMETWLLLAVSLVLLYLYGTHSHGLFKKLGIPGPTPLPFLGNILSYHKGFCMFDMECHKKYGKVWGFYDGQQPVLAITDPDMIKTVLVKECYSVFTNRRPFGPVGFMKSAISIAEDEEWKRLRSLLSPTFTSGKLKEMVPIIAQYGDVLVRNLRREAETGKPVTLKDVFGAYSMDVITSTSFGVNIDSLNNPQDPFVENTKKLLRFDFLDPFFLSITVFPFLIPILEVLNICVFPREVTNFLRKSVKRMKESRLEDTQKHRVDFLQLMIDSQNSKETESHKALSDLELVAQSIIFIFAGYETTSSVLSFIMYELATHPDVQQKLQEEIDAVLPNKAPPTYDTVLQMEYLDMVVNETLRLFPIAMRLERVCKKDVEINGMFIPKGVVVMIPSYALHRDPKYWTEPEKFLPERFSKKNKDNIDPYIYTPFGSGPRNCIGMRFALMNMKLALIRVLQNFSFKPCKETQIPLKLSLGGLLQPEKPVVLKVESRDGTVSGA
In short: (§2)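 Isoform-selective assays using heterologously expressed human CYP2D6 or CYP3A4. IC50 is the mean of duplicate determinations.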

[5] = Selectivity ratio of IC50 for histamine H1 receptor to IC50 for human recombinant 5HT6 receptor
[6] = Metabolic stability in Wistar rat liver microsomes at 2.5 uM after 0.5 hrs; type: ADME, Microsome; in short: as §1
[7] = biological target: T1, 5-hydroxytryptamine receptor 6; assay: Antagonist activity at human recombinant 5HT6 receptor expressed in CHO cells assessed as inhibition of 5-HT-stimulated cAMP accumulation by luminometry; type: functional, cell-based
In short: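 Non-radioactive cell-based functional assay in CHO cells expressing 5-HT6 receptor; antagonism read as inhibition of 5-HT-stimulated cAMP accumulation. IC50 and Kb values derived, each the mean of two experiments.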

[8] = Selectivity ratio of IC50 for SERT to IC50 for human recombinant 5HT6 receptor
[9] = biological target: Cytochrome P450 2D6 (Homo sapiens, UniProt P10635); assay: Inhibition of human CYP2D6; type: ADME; in short: as §2
Cytochrome P450 2D6, sequence (P10635 whole entry): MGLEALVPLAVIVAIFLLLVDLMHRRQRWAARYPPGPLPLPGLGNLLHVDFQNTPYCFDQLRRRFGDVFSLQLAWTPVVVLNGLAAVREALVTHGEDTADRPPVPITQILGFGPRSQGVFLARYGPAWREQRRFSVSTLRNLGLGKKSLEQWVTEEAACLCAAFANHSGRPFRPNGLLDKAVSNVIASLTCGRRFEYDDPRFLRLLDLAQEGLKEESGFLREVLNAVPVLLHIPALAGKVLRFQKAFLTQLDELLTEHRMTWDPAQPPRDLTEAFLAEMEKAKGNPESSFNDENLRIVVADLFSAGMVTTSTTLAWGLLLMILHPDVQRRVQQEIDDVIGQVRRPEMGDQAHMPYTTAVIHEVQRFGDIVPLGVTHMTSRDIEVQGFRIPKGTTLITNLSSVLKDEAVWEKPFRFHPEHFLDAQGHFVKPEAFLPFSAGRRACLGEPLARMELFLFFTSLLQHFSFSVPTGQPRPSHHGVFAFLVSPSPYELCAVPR

[10] = Selectivity ratio of IC50 for dopamine D2 receptor to IC50 for human recombinant 5HT6 receptor
[11] = test system: Rattus norvegicus; assay: Apparent volume of distribution in Wistar rat at 5 mg/kg, po; type: ADME, organism-based; parameters: dose 5 mg/kg, route oral; details: in vivo
In short: (§3)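 Fasted male Wistar rats received a 5 mg/kg dose orally or iv, with water for injection as vehicle for both routes. n = 3 per route. Plasma parameters were derived per route: AUC, Cmax, t1/2, Vz, clearance, and oral bioavailability (F).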

[12] = AUC in Wistar rat at 5 mg/kg, po; type: ADME, organism-based; parameters: dose 5 mg/kg, route oral; details: plasma; in short: as §3
[13] = Oral bioavailability in Wistar rat at 5 mg/kg; type: ADME, organism-based; details: in vivo; in short: as §3
[14] = species: Rattus norvegicus; details: 10 mg/kg
[15] = Half life in Wistar rat at 5 mg/kg, po; type: ADME, organism-based; parameters: dose 5 mg/kg, route oral; details: in vivo; in short: as §3
[16] = Cmax in Wistar rat at 5 mg/kg, iv; type: ADME, organism-based; parameters: dose 5 mg/kg, route intravenous; details: in vivo; in short: as §3
[17] = Clearance in Wistar rat at 5 mg/kg, po; type: ADME, organism-based; parameters: dose 5 mg/kg, route oral; details: in vivo; in short: as §3
[18] = Clearance in Wistar rat at 5 mg/kg, iv; type: ADME, organism-based; parameters: dose 5 mg/kg, route intravenous; details: in vivo; in short: as §3
[19] = AUC in Wistar rat at 5 mg/kg, iv; type: ADME, organism-based; parameters: dose 5 mg/kg, route intravenous; details: plasma; in short: as §3
[20] = test system: Rattus norvegicus; assay: Cognitive enhancing effect in Wistar rat at 10 mg/kg, po by novel object recognition test; type: functional, organism-based; parameters: dose 10 mg/kg
In short: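 Novel object recognition test in male Wistar rats. Drug or vehicle (PEG 400 50% v/v, 1 mL/kg) was given p.o. 60 min before the test, n=6-9/group. Read-out was exploration time of the familiar versus the novel object, given as mean SEM and analysed by paired t test.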

[21] = Cmax in Wistar rat at 5 mg/kg, po; type: ADME, organism-based; parameters: dose 5 mg/kg, route oral; details: in vivo; in short: as §3
[22] = Half life in Wistar rat at 5 mg/kg, iv; type: ADME, organism-based; parameters: dose 5 mg/kg, route intravenous; details: in vivo; in short: as §3
[23] = Apparent volume of distribution in Wistar rat at 5 mg/kg, iv; type: ADME, organism-based; parameters: dose 5 mg/kg, route intravenous; details: in vivo, read-out: Vz; in short: as §3

Ki [1]: 82.3 nM
SMILES: CCN1CCN(c2cn(S(=O)(=O)c3ccc(OC)cc3)c3cc(Cl)ccc23)CC1

Ki [1]: 15.2 nM
SMILES: CN1CCN(c2cn(S(=O)(=O)c3ccccc3Br)c3ccccc23)CC1

Ki [1]: 63.5 nM
SMILES: CCN1CCN(c2cn(S(=O)(=O)c3cc(OC)ccc3OC)c3cc(Cl)ccc23)CC1

Ki [1]: 8.6 nM
SMILES: CCN1CCN(c2cn(S(=O)(=O)c3ccc(C(C)C)cc3)c3ccccc23)CC1

Ki [1]: 55.3 nM
SMILES: CC(C)c1ccc(S(=O)(=O)n2cc(N3CCN(C)CC3)c3ccc(Cl)cc32)cc1

Ki [1]: 23.2 nM
SMILES: CC(C)c1ccc(S(=O)(=O)n2cc(N3CCN(C)CC3)c3cc(Br)ccc32)cc1

% metabolism at 0.5 h, 2.5 µM [2]: 85%
Ratio IC50 [3]: > 50
IC50 [4]: 4770 nM
Ratio IC50 [5]: > 50
% metabolism at 0.5 h, 2.5 µM [6]: 99%
IC50 [7]: 292 nM
Kb [7]: 0.5 nM
Ratio IC50 [8]: > 50
IC50 [9]: 26400 nM
Ratio IC50 [10]: > 50
Ki [1]: 11.8 nM
SMILES: CN1CCN(c2cn(S(=O)(=O)c3ccc(F)cc3)c3ccccc23)CC1

Ki [1]: 25.5 nM
SMILES: CCN1CCN(c2cn(S(=O)(=O)c3ccc4ccccc4c3)c3cc(Cl)ccc23)CC1

Ki [1]: 20.3 nM
SMILES: CCN1CCN(c2cn(S(=O)(=O)c3ccccc3Br)c3ccc(Cl)cc23)CC1

Ki [1]: 10.2 nM
SMILES: CN1CCN(c2cn(S(=O)(=O)c3ccccc3Br)c3ccc(Br)cc23)CC1

Ratio IC50 [3]: > 50
Ratio IC50 [5]: > 50
IC50 [7]: 1780 nM
Kb [7]: 3.5 nM
Ratio IC50 [8]: > 50
Ratio IC50 [10]: > 50
Ki [1]: 10.7 nM
SMILES: CCN1CCN(c2cn(S(=O)(=O)c3ccc(F)cc3)c3ccc(Cl)cc23)CC1

Ki [1]: 30.5 nM
SMILES: CCN1CCN(c2cn(S(=O)(=O)c3ccc(C(C)C)cc3)c3ccc(Cl)cc23)CC1

% metabolism at 0.5 h, 2.5 µM [2]: 80%
Vz [11]: 436 L/kg
Ratio IC50 [3]: > 50
AUC [12]: 59 ng·h/mL
bioavailability [13]: 8%
half-life [15]: 2.35 h
Cmax [16]: 365 ng/mL
CL/F [17]: 2200 mL/min/kg
clearance [18]: 133 mL/min/kg
AUC [19]: 674 ng·h/mL
IC50 [4]: 5540 nM
Ratio IC50 [5]: > 50
Cmax [21]: 40 ng/mL
% metabolism at 0.5 h, 2.5 µM [6]: 95%
half-life [22]: 4.47 h
Vd [23]: 51.8 L/kg
IC50 [7]: 310 nM
Kb [7]: 0.53 nM
Ratio IC50 [8]: > 50
IC50 [9]: 39200 nM
Ratio IC50 [10]: > 50
Ki [1]: 3.4 nM
SMILES: CC(C)c1ccc(S(=O)(=O)n2cc(N3CCN(C)CC3)c3ccccc32)cc1
inhibition [14]: Active
Activity [20]: Active

Ki [1]: 10.6 nM
SMILES: CCN1CCN(c2cn(S(=O)(=O)c3ccc(F)cc3)c3ccc(Br)cc23)CC1

Ki [1]: 30.1 nM
SMILES: CCN1CCN(c2cn(S(=O)(=O)c3ccc(C(C)C)cc3)c3ccc(Br)cc23)CC1

Ki [1]: 30.2 nM
SMILES: CN1CCN(c2cn(S(=O)(=O)c3ccccc3Br)c3cc(Cl)ccc23)CC1

% metabolism at 0.5 h, 2.5 µM [2]: 96%
Ratio IC50 [3]: > 50
IC50 [4]: 4610 nM
Ratio IC50 [5]: > 50
% metabolism at 0.5 h, 2.5 µM [6]: 99%
IC50 [7]: 322 nM
Kb [7]: 0.6 nM
Ratio IC50 [8]: > 50
IC50 [9]: 28800 nM
Ratio IC50 [10]: > 50
Ki [1]: 9.2 nM
SMILES: CN1CCN(c2cn(S(=O)(=O)c3ccc(F)cc3)c3ccc(Br)cc23)CC1

Ratio IC50 [3]: > 50
Ratio IC50 [5]: > 50
IC50 [7]: 1530 nM
Kb [7]: 3 nM
Ratio IC50 [8]: > 50
Ratio IC50 [10]: > 50
Ki [1]: 7.8 nM
SMILES: CN1CCN(c2cn(S(=O)(=O)c3cccc(Cl)c3)c3ccc(Br)cc23)CC1

Ki [1]: 15.9 nM
SMILES: CN1CCN(c2cn(S(=O)(=O)c3ccccc3)c3ccccc23)CC1

Ki [1]: 10.8 nM
SMILES: CN1CCN(c2cn(S(=O)(=O)c3cccc(Cl)c3)c3ccccc23)CC1
